Activity calls are given as the source filed them. No cut-off for these calls is given here.
Legend:
[1] = system: Bacillus subtilis; assay: Antibacterial activity against Bacillus subtilis NCIB 3610 DS1677 harboring marker-less hag mutant assessed as inhibition of surface colony-spreading at 15 ug/ml after overnight incubation at 32 degree C relative to control; type: functional; details: subsp. subtilis str. NCIB 3610 DS1677
How it was run: (§1)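 DS1677 inoculated at the centre of Tryptic soy broth soft agar (7 g L⁻¹) containing compound, incubated, then average colony diameter measured. % inhibition of spreading is relative to a DMSO control. Duplicate or triplicate, with the assay repeated if replicates differed by >10% in diameter. NPG isomers at 30 µg mL⁻¹, other compounds at 15 µg mL⁻¹.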

[2] = system: Bacillus anthracis; assay: Antibacterial activity against Bacillus anthracis Sterne assessed as inhibition of surface colony-spreading at 75 ug after overnight incubation; type: functional, organism-based
[3] = system: Bacillus subtilis; assay: Antibacterial activity against Bacillus subtilis NCIB 3610 DS1677 harboring marker-less hag mutant assessed as inhibition of surface colony-spreading at 75 ug/ml after 24 hrs relative to control; type: functional; details: subsp. subtilis str. NCIB 3610 DS1677
How it was run: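 Marker-less hag mutant DS1677 on MK agarose (semi-solid, complete defined nutrients) plates containing 75 µg mL⁻¹ compound in DMSO. Control plates contained 75 µg mL⁻¹ DMSO. Colony spreading compared with control.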

[4] = system: Proteus mirabilis; assay: Antibacterial activity against Proteus mirabilis 7002 assessed as inhibition of swarming by plate swarm assay; type: functional, organism-based
How it was run: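 Proteus plate swarm assay. Each compound at 75 µg mL⁻¹ in the plate, with swarming judged by visible effect.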

[5] = system: Bacillus subtilis; assay: Antibacterial activity against Bacillus subtilis NCIB 3610 DS1677 harboring marker-less hag mutant assessed as inhibition of surface colony-spreading at 30 ug/ml after overnight incubation at 32 degree C relative to control; type: functional; details: subsp. subtilis str. NCIB 3610 DS1677; how it was run: as §1
[6] = system: Bacillus subtilis; assay: Antibacterial activity against erythromycin-lincomycin resistant Bacillus subtilis NCIB 3610 DS64 harboring hag deletion mutant assessed as inhibition of surface colony-spreading at 75 ug/ml after 24 hrs relative to control; type: functional; details: subsp. subtilis str. NCIB 3610 DS64
How it was run: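 hag mutant DS64 (MLS antibiotic marker) inoculated at the centre of MK agarose plates with or without 75 µg mL⁻¹ compound, grown 24 h at 37 °C. Surface film spreading scored against the untreated plate.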

[7] = system: Bacillus subtilis; assay: Antibacterial activity against Bacillus subtilis NCIB 3610 DS1677 harboring marker-less hag mutant assessed as inhibition of surface colony-spreading after 16 hrs relative to control; type: functional; details: subsp. subtilis str. NCIB 3610 DS1677, 16 h
How it was run: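 B. subtilis hag deletion strain DS1677: 3 µL of an overnight LB culture spotted on Tryptic soy broth agar (7 g L⁻¹), dried 3–4 h, with graded inhibitor levels. Plates in duplicate, grown 16 h at 32 °C. IC50 derived from measured colony diameters.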

[8] = system: Bacillus anthracis; assay: Antibacterial activity against Bacillus anthracis Sterne assessed as inhibition of surface colony-spreading after overnight incubation; type: functional, organism-based

NS(=O)(=O)c1ccc(C(O)C(O)CO)cc1 (mixture of isomers)
inhibition at 15 µg/mL [1]: 4.5%

CS(=O)(=O)c1ccc([C@@H](O)[C@H](O)CO)cc1
inhibition at 15 µg/mL [1]: 69.1%
inhibition [2]: Active

CS(=O)(=O)Oc1ccc(C(O)C(O)CO)cc1 (mixture of isomers)
inhibition at 15 µg/mL [1]: 11.5%

COC[C@H](O)[C@H](OC)c1ccc(S(C)(=O)=O)cc1
inhibition at 15 µg/mL [1]: 0%

O=[N+]([O-])c1ccc([C@H](O)[C@H](O)CO)cc1
inhibition [3]: inactive
inhibition [4]: inactive
inhibition at 30 µg/mL [5]: 1.5%

O=[N+]([O-])c1ccc([C@@H](O)[C@H](O)CO)cc1
inhibition [3]: inactive
inhibition [4]: Active
inhibition at 30 µg/mL [5]: 16.1%

OCC(O)C(O)c1ccccc1 (mixture of isomers)
inhibition at 15 µg/mL [1]: 12.9%

COC(=O)c1ccc(C(O)C(O)CO)cc1 (mixture of isomers)
inhibition at 15 µg/mL [1]: 0%

CSc1ccc(C(O)C(O)CO)cc1 (mixture of isomers)
inhibition at 15 µg/mL [1]: 0%

CS(=O)(=O)c1ccc([C@H](O)[C@@H](O)CO)cc1
inhibition at 15 µg/mL [1]: 0%

O=[N+]([O-])c1ccc([C@H](O)[C@@H](O)CO)cc1
inhibition [3]: inactive
inhibition [4]: inactive
inhibition at 30 µg/mL [5]: 0%

CS(=O)(=O)c1cccc(C(O)C(O)CO)c1 (mixture of isomers)
inhibition at 15 µg/mL [1]: 10.5%

CS(=O)(=O)c1ccc([C@H](O)[C@H](O)CO)cc1
inhibition at 15 µg/mL [1]: 1.6%

CS(=O)(=O)c1ccccc1[C@@H](O)[C@@H](O)CO
inhibition at 15 µg/mL [1]: 0%

OCC(O)C(O)c1ccc(O)cc1 (mixture of isomers)
inhibition at 15 µg/mL [1]: 12.9%

O=[N+]([O-])c1ccc(C(O)C(O)CO)cc1 (stereo not given)
inhibition [6]: Active

CO[C@H](c1ccc(S(C)(=O)=O)cc1)[C@@H](O)CO
inhibition at 15 µg/mL [1]: 0%

O=[N+]([O-])c1ccc([C@@H](O)[C@@H](O)CO)cc1
inhibition [3]: Active
IC50 [7]: 122 µM
inhibition [4]: Active
inhibition at 30 µg/mL [5]: 24.8%
IC50 [8]: > 150 µM

CS(=O)(=O)c1ccc([C@@H](O)[C@@H](O)CO)cc1
inhibition at 15 µg/mL [1]: 95.3%
inhibition [2]: Active
IC50 [8]: 12 µM

C=C[C@H](O)c1ccc(S(C)(=O)=O)cc1
inhibition at 15 µg/mL [1]: 21.3%

COC[C@H](OC)[C@H](OC)c1ccc(S(C)(=O)=O)cc1
inhibition at 15 µg/mL [1]: 18.5%

COC[C@H](O)[C@H](O)c1ccc(S(C)(=O)=O)cc1
inhibition at 15 µg/mL [1]: 10.1%

From ChEMBL document CHEMBL1833891, “New inhibitors of colony spreading in Bacillus subtilis and Bacillus anthracis” (Bioorg Med Chem Lett, 2011)
